# Lipid droplet: inhibitors of hepatocyte lipid droplet formation, primary screen, imaging, high-throughput imaging, BODIPY stain; AML12 mouse hepatocytes, oleate lipid droplets; inhibition, % at 6.5 µM; 0.4% of 240,000 active; AID 1656, 2009;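 active = lipid droplet intensity inhibited by at least 50%, with more than 500 cells counted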
#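 Material – mouse AML12 hepatocyte cell line, fixed after treatment · Compound dosing – one dose, 6.5 µM compound · Times – compound with oleate, overnight · Measured by – Image-based BODIPY and DAPI two-channel analysis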
# RGS4 pot: RGS4 potentiators or activators, primary screen, cell-based, HEK293 M3R inducible RGS4, calcium flux; carbachol calcium flux Fluo4; active compounds read low; B-score at 10 µM; 0.92% of 310,000 active;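 active = B-score of the integrated calcium signal more than 4 SD below the library mean, with starting fluorescence not abnormally high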;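 note: negative B-score means reduced calcium response which marks RGS4 activation or potentiation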
#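 System – HEK293 FlpIn-TREx cells, stable M3R, doxycycline-inducible RGS4 · Reagent – ECmax carbachol challenge · Times – compound preincubation 20 min at room temperature before agonist · Technique – Fluo4 fluorescence kinetic imaging of calcium · Measure – B score of integrated Fluo4 ratio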
# MrgX1 antagonist: antagonists of human MrgX1 receptor, primary screen, HEK293 cells, Fluo-4 calcium flux | AID 588676, 2011 | Mas-related G-protein coupled receptor member X1 (Homo sapiens), Q96LB2 | 1.3% of 310,000 active | B-score at 10 µM | BAM8-22 antagonism; active compounds read low;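 active = calcium-response B-score plate-corrected more than 3 library SD below zero, starting fluorescence within 5 deviations, no agonist response on first addition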;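 note: peak minus trough fluorescence over baseline after final BAM8-22 challenge near maximal dose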
# Target sequence (Q96LB2 whole entry, looked up): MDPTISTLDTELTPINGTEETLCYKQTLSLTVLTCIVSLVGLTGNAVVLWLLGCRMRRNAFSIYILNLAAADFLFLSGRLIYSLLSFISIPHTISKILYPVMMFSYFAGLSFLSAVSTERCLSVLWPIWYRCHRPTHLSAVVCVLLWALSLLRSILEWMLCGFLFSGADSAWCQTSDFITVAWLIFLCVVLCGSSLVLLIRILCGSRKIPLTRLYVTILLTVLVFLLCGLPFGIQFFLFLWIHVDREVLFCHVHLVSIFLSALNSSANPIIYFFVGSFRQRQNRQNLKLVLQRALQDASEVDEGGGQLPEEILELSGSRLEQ
# RGS4 inh: RGS4 inhibitors, primary screen, cell-based, HEK293 M3R inducible RGS4, calcium flux; Fluo-4 calcium flux; active compounds read high; triggered by carbachol at its EC20; B-score at 10 µM; Regulator of G-protein signaling 4 (Homo sapiens), P49798; 0.45% of 310,000 active;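 active = B-score, a plate-corrected calcium signal, over three deviations above library mean, with baseline fluorescence within five deviations of library mean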;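 note: RGS4 expression induced by doxycycline in cells with stable M3 receptor; B-score is computed from the integrated fluorescence ratio over baseline after carbachol; higher B-score means a larger calcium signal and so more RGS4 inhibition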
# MrgX1 agonist: agonists of human MrgX1 receptor, primary screen, HEK293 cells, Fluo-4 calcium flux | 0.44% of 310,000 active | Mas-related G-protein coupled receptor member X1 (Homo sapiens), Q96LB2 | B-score at 10 µM | Fluo-4 calcium fluorescence, agonist mode; active compounds read high;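 active = calcium response B-score plate-corrected fluorescence ratio at least 3 library SD, with starting fluorescence B-score inside 5 SD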
#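 System: HEK293 cells stably expressing human MrgX1 receptor; Dosing: test compound in the initial addition of three; Schedule: overnight plating, then 30 min 37 °C plus 30 min room-temperature dye loading; Detection: kinetic calcium dye fluorescence, Fluo-4 NW; Controls: per-plate positive and negative controls for Z′ factor.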
# MrgX1 PAM: positive allosteric modulators of MrgX1, primary screen, HEK293 cells, Fluo-4 calcium flux; 0.63% of 310,000 active; B-score at 10 µM; Mas-related G-protein coupled receptor member X1 (Homo sapiens), Q96LB2; FDSS; active compounds read high; AID 588675, 2011;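 active = plate-corrected calcium response at least 3 library SD above typical, normal starting fluorescence, not activating the receptor alone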;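 note: compound read alongside a low EC10 to EC30 dose of BAM8-22 agonist; peak minus trough fluorescence over baseline measured at the second addition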
# * = called active by the depositor; i = inactive; · = not tested or not shown. Most compounds without a hit are left out; they make up all but 3.8% or so of the library.
SMILES,Lipid droplet,RGS4 pot,MrgX1 antagonist,RGS4 inh,MrgX1 agonist,MrgX1 PAM
CCN(CC)c1ccc(NC(=O)CNCc2ccccc2Cl)c(C)c1,-16,i,i,i,i,i
O=C(Oc1ccc(Cl)c2cccnc12)N1CCOCC1,·,i,i,i,i,i
Oc1ccc2ccccc2c1/C=N/Nc1ccccc1,4,i,i,i,i,i
C/C(=N\N=C1\NC(=O)C(CC(=O)NCc2ccccc2)S1)C(C)C (configuration not stated),-6,i,i,i,i,i
Cc1cc(C=C2C(=O)c3ccccc3C2=O)c(C)n1-c1ccccc1,·,i,i,i,i,8.5*
COc1cc2ccccc2cc1C(=O)Nc1ccccc1N1CCCC1,·,-7.3*,i,i,i,i
Cc1nc2c3cc(Cl)ccc3n(CCN3CCCCC3)c2s1,-2,i,i,i,i,11*
N=c1oc2ccc(Br)cc2cc1C(=O)NCc1ccc(F)cc1,-2,i,i,i,i,i
CCN(CC(=O)Nc1ccc2c(c1)OCCO2)C(=O)CC(NC(C)=O)c1ccccc1 (configuration not stated),·,i,-7.4*,i,i,i
Cc1nnc(N/N=C/c2ccc(Br)cc2)n1N,10,i,i,i,i,18*
O=C1CC(c2ccc(Cl)cc2)SC(N(c2ccccc2)c2ccccc2)=N1 (configuration not stated),2,i,i,i,i,i
CCC1CCCCN1CCCNC(=O)c1ccc2c(c1)N(Cc1ccc(F)cc1)C(=O)c1ccccc1S2=O (configuration not stated),-112,-8.4*,i,i,i,i
COc1cc(OC)cc(C(=O)NN(CCC#N)C2=NS(=O)(=O)c3ccccc32)c1,7,i,i,i,i,i
O=C(NCCNC(=O)c1ccccc1Cl)c1ccco1,0,i,i,i,i,i
Cc1cc(C=C2C(=O)c3ccccc3C2=O)c(C)n1-c1cccc(C(=O)O)c1,-18,i,i,i,i,10*
CC(CCCN(C)C)C(Cc1ccccc1)c1ccccc1 (configuration not stated),·,-7.8*,i,i,i,i
O=C(CSc1ccccn1)Nc1ccc(NC(=O)CSc2ccccn2)cc1,9,i,i,i,i,i
Fc1cccc(F)c1-n1c(CN2CCCC2)csc1=S,-12,i,-5.1*,i,i,i
CN1C(=O)C(O)(CC(=O)c2ccc(F)cc2)c2cc(Br)ccc21 (configuration not stated),-9,i,-5.1*,i,i,i
CCOc1ccc(NC(=O)CN(C)S(=O)(=O)c2ccc3c(c2)CCC(=O)N3)cc1,6,i,i,i,i,i
O=c1c(C(c2ccccc2)c2c(O)sc3ccccc3c2=O)c(O)sc2ccccc12,2,i,-4.6*,i,i,i
COCCNC(=O)C(c1ccc(F)cc1)N(Cc1cccs1)C(=O)CCC(=O)Nc1ccccn1 (configuration not stated),0,i,i,i,i,i
O=C(O)COc1ccccc1/C=C1\C(=O)Nc2ccc(Br)cc21,·,i,i,i,i,i
COCCCN1CCN(C2Cc3ccccc3Sc3ccc(Cl)cc32)CC1 (configuration not stated),5,i,i,i,i,i
COc1ccc(-c2nc(CS(=O)(=O)CC(=O)NCc3ccccc3OC)c(C)o2)cc1,11,i,i,i,i,i
COc1ccc(Cl)cc1S(=O)(=O)NC(C)C(=O)NCc1ccncc1 (configuration not stated),0,i,i,i,i,i
COc1ccc(CN2CCC(Oc3ccc(C(=O)N4CCCC4)cc3)CC2)c(F)c1,-47,i,i,i,i,i
CCOC(=O)c1c(C)[nH]c(C)c1C(=O)CSc1nc2ccccc2c(=O)n1-c1ccc(C)cc1,-10,-7.2*,i,i,i,i

# Screens: PubChem BioAssay, several laboratories
